The test system of assay [1] is Nakaseomyces glabratus. Nature of the assay: Antimicrobial activity against flucytosine, azole, and caspofungin resistant Candida glabrata bloodstream isolate 3 harboring Fur1 G190D mutation serially obtained from hematopoietic stem cell transplant recipient by Etest.
Assay [2] concerns Nakaseomyces glabratus. Nature of the assay: Antimicrobial activity against flucytosine, azole, and caspofungin resistant Candida glabrata bloodstream isolate 2 harboring Fur1 G190D mutation serially obtained from hematopoietic stem cell transplant recipient by Etest.
The subject of assay [3] is Nakaseomyces glabratus. Nature of the assay: Antimicrobial activity against flucytosine, azole, and caspofungin resistant Candida glabrata bloodstream isolate 4 harboring FKS2 T1988C mutation and overexpressing CDR1 and CDR2 genes serially obtained from hematopoietic stem cell transplant recipient by Etest. The class given is functional. The gist of the method: (§1)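 MICs by Etest following the strip maker's instructions, with C. parapsilosis ATCC 22019 as control strain. FLC, VRC and 5FC were interpreted by published CLSI criteria. For caspofungin a susceptibility breakpoint of ≤2 mg/liter was used. Isolates were serial C. glabrata blood-culture isolates from one patient, judged the same genotype by PCR of 8 microsatellite regions with fluorescent primers.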

Assay [4] concerns Nakaseomyces glabratus. Nature of the assay: Antimicrobial activity against flucytosine, azole, and caspofungin resistant Candida glabrata bloodstream isolate 5 harboring FKS2 T1988C mutation and overexpressing CDR1 and CDR2 genes serially obtained from hematopoietic stem cell transplant recipient by Etest. Type of assay: functional. In short, it runs like this:
as §1

Assay [5] deals with Nakaseomyces glabratus. Nature of the assay: Antimicrobial activity against flucytosine, azole, and caspofungin resistant Candida glabrata bloodstream isolate 1 serially obtained from hematopoietic stem cell transplant recipient by Etest. Type of assay: functional. In short, it runs like this: as §1

≈ marks a conversion by molar mass, not a printed value.

In the case of `C[C@@H]1[C@H](O)[C@@H](C)/C=C/C=C/C=C/C=C/C=C/C=C/C=C/[C@H](O[C@@H]2O[C@H](C)[C@@H](O)[C@H](N)[C@@H]2O)C[C@@H]2O[C@](O)(C[C@@H](O)C[C@@H](O)[C@H](O)CC[C@@H](O)C[C@@H](O)CC(=O)O[C@H]1C)C[C@H](O)[C@H]2C(=O)O` [AMPHOTERICIN B], the MIC turned out to be 0.75 µg/mL (≈ 0.812 µM) in the assay on Nakaseomyces glabratus [1], 2 µg/mL (≈ 2.16 µM) with Nakaseomyces glabratus [2], 0.75 µg/mL (≈ 0.812 µM) with Nakaseomyces glabratus [3] and 0.75 µg/mL (≈ 0.812 µM) in the assay on Nakaseomyces glabratus [4].
With `CC[C@H](C)C[C@H](C)CCCCCCCCC(=O)N[C@H]1C[C@@H](O)[C@@H](NCCN)NC(=O)[C@@H]2[C@@H](O)CCN2C(=O)[C@H]([C@H](O)CCN)NC(=O)[C@H]([C@H](O)[C@@H](O)c2ccc(O)cc2)NC(=O)[C@@H]2C[C@@H](O)CN2C(=O)[C@H]([C@@H](C)O)NC1=O` [CASPOFUNGIN], the MIC is 0.125 µg/mL (≈ 0.114 µM) in the assay on Nakaseomyces glabratus [1]; 0.125 µg/mL (≈ 0.114 µM) in the assay with Nakaseomyces glabratus [2]; > 32 µg/mL in the assay with Nakaseomyces glabratus [3]; > 32 µg/mL in the assay on Nakaseomyces glabratus [4]; 0.19 µg/mL (≈ 0.174 µM) in the assay on Nakaseomyces glabratus [5].
Consider `OC(Cn1cncn1)(Cn1cncn1)c1ccc(F)cc1F` [FLUCONAZOLE], for which the MIC against Nakaseomyces glabratus [1] is 1 µg/mL (≈ 3.27 µM); with Nakaseomyces glabratus [2], 2 µg/mL (≈ 6.53 µM); in the assay on Nakaseomyces glabratus [3] it was > 256 µg/mL; against Nakaseomyces glabratus [4], > 256 µg/mL.
With `Nc1nc(=O)[nH]cc1F` [FLUCYTOSINE], the MIC against Nakaseomyces glabratus [1] was > 32 µg/mL; in the assay with Nakaseomyces glabratus [2], > 32 µg/mL; against Nakaseomyces glabratus [3] it was 0.004 µg/mL (≈ 0.031 µM); against Nakaseomyces glabratus [4], 0.004 µg/mL (≈ 0.031 µM); against Nakaseomyces glabratus [5], 0.004 µg/mL (≈ 0.031 µM).
On to `C[C@@H](c1ncncc1F)[C@](O)(Cn1cncn1)c1ccc(F)cc1F` [VORICONAZOLE], for which the MIC against Nakaseomyces glabratus [1] is 0.047 µg/mL (≈ 0.135 µM); in the assay on Nakaseomyces glabratus [2], 0.125 µg/mL (≈ 0.358 µM); in the assay on Nakaseomyces glabratus [3], 12 µg/mL (≈ 34.4 µM); in the assay on Nakaseomyces glabratus [4] it was 16 µg/mL (≈ 45.8 µM); against Nakaseomyces glabratus [5], 0.25 µg/mL (≈ 0.716 µM).
